Measurements as given in ChEMBL document CHEMBL4229483, “Synthesis and evaluation of an orally available "Y"-shaped biaryl peroxisome proliferator-activated receptor δ agonist” (Bioorg Med Chem, 2018).

Key:
Assay type in all cases: cell-based
[1] = biological target: T1, Peroxisome proliferator-activated receptor delta (Homo sapiens, UniProt Q03181); assay: Transactivation of human PPARdelta expressed in monkey CV-1 cells coexpressing TK-PPRE-Luc after 24 hrs by luciferase reporter gene assay
T1 sequence (Q03181 whole entry): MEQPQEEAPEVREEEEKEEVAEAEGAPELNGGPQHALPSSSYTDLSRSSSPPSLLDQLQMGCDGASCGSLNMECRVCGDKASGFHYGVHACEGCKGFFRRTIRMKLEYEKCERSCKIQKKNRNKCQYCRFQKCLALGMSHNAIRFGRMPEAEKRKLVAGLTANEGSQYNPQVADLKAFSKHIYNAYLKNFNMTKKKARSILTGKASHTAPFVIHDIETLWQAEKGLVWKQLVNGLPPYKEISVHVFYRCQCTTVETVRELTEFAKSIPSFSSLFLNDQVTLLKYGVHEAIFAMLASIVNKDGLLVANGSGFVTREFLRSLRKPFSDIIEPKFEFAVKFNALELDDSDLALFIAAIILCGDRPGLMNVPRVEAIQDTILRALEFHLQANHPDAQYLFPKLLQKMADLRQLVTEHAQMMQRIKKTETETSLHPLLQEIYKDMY
Procedure, shortened: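 Agonist activity tested in transiently transfected CV-1 cells by reporter assay. EC50 is the molar concentration giving 50% of the maximal reporter activity.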

[2] = biological target: T2, Peroxisome proliferator-activated receptor alpha (Homo sapiens, UniProt Q07869); assay: Transactivation of human PPARalpha expressed in monkey CV-1 cells coexpressing TK-PPRE-Luc after 24 hrs by luciferase reporter gene assay
T2 sequence (Q07869 whole entry): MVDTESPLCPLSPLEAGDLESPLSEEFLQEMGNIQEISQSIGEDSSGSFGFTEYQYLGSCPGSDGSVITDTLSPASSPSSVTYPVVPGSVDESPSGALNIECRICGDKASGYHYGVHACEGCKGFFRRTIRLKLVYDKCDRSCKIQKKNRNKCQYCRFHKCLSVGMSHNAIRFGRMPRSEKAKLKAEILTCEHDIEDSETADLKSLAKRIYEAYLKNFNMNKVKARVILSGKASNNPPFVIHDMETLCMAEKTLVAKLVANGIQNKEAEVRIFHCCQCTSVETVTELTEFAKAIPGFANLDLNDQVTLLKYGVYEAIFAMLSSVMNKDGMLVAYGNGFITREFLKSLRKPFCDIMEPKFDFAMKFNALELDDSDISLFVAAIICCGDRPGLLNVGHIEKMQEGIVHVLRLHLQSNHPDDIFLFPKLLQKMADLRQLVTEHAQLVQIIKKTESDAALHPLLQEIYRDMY

[3] = biological target: T3, Peroxisome proliferator-activated receptor gamma (Homo sapiens, UniProt P37231); assay: Transactivation of human PPARgamma expressed in monkey CV-1 cells coexpressing TK-PPRE-Luc after 24 hrs by luciferase reporter gene assay
T3 sequence (P37231 whole entry): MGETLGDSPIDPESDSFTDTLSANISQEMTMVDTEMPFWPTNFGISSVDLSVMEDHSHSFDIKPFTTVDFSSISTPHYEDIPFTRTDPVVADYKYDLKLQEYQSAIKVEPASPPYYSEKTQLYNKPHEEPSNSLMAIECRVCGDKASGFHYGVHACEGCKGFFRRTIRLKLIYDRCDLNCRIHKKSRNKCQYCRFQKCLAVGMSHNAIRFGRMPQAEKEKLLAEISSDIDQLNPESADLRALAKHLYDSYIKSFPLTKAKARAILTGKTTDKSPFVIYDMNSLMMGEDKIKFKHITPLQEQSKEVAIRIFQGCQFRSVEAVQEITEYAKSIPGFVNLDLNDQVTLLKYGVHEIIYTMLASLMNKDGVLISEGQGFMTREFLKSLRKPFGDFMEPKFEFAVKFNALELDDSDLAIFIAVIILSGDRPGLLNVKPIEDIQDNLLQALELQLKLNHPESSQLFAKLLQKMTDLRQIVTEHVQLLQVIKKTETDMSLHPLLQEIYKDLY

SMILES | EC50 [1] | EC50 [2] | EC50 [3]
Cc1cc(SC(Cc2cc(F)c(F)c(F)c2)c2ccc(-c3ccc(F)cc3)cc2)ccc1OCC(=O)O (stereo unspecified) | 65 nM | > 10000 nM | > 10000 nM
Cc1cc(SC(Cc2cc(Cl)ccc2F)c2ccc(-c3ccc(F)cc3)cc2)ccc1OCC(=O)O (stereo unspecified) | 25 nM | > 10000 nM | > 10000 nM
Cc1cc(SC(Cc2cc(Cl)ccc2F)c2ccc(-c3cc(F)c(F)c(F)c3)cc2)ccc1OCC(=O)O (stereo unspecified) | 6.9 nM | > 10000 nM | > 10000 nM
Cc1cc(S[C@H](Cc2ccccc2)c2ccc(-c3ccc(C(F)(F)F)cc3)cc2)ccc1OCC(=O)O | 0.7 nM | – | –
Cc1cc(SC(Cc2cc(F)ccc2F)c2ccc(-c3ccc(F)cc3)cc2)ccc1OCC(=O)O (stereo unspecified) | 4 nM | > 10000 nM | > 10000 nM
Cc1cc(SC(Cc2ccccc2)c2ccc(-c3ccc(F)cc3)cc2)ccc1OCC(=O)O (stereo unspecified) | 7 nM | > 10000 nM | > 10000 nM
Cc1cc(SC(Cc2cc(Cl)ccc2F)c2ccc(-c3cccc(C(F)(F)F)c3)cc2)ccc1OCC(=O)O (stereo unspecified) | 5.3 nM | > 10000 nM | > 10000 nM
Cc1cc(SC(Cc2cc(Cl)ccc2F)c2ccc(-c3ccccc3)cc2)ccc1OCC(=O)O (stereo unspecified) | 26 nM | > 10000 nM | > 10000 nM
Cc1cc(SC(Cc2cc(C(F)(F)F)ccc2F)c2ccc(-c3ccc(F)cc3)cc2)ccc1OCC(=O)O (stereo unspecified) | 38 nM | > 10000 nM | > 10000 nM
Cc1cc(SC(Cc2cc(F)c(F)c(F)c2)c2ccc(-c3cccc(C(F)(F)F)c3)cc2)ccc1OCC(=O)O (stereo unspecified) | 12 nM | > 10000 nM | > 10000 nM
Cc1cc(SC(Cc2cc(F)c(F)c(F)c2)c2ccc(-c3ccccc3)cc2)ccc1OCC(=O)O (stereo unspecified) | 86 nM | > 10000 nM | > 10000 nM
